Experimental data published in ChEMBL document CHEMBL1126562, “(1-Butyl-4-piperidinyl)methyl 8-amino-7-chloro-1,4-benzodioxane-5-carboxylate hydrochloride: a highly potent and selective 5-HT4 receptor antagonist derived from metoclopramide” (J Med Chem, 1993).
One block for each compound: values may come before it.

Key:
[1] = target: 5-hydroxytryptamine receptor 4 (Cavia porcellus, UniProt O70528); assay: Inhibition of 5-HT-evoked 5-HT4 receptor-mediated contractions in the guinea pig distal colon longitudinal muscle myenteric plexus (LMMP); format: functional
5-hydroxytryptamine receptor 4, sequence (O70528 whole entry): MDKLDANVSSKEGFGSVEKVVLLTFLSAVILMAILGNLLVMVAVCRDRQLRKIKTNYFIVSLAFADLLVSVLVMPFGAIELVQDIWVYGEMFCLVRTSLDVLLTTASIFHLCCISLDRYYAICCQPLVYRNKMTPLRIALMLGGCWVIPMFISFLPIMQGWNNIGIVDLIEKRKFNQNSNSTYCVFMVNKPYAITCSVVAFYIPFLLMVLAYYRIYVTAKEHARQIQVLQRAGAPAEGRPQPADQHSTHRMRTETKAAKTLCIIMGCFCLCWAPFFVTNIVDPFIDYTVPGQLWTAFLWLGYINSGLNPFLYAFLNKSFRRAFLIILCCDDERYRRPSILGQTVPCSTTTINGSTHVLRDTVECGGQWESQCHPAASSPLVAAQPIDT

[2] = target: T1, 5-hydroxytryptamine receptor 1A (Mus musculus, UniProt Q64264); assay: Tested against 5-hydroxytryptamine 1A receptor
T1 sequence (Q64264 whole entry): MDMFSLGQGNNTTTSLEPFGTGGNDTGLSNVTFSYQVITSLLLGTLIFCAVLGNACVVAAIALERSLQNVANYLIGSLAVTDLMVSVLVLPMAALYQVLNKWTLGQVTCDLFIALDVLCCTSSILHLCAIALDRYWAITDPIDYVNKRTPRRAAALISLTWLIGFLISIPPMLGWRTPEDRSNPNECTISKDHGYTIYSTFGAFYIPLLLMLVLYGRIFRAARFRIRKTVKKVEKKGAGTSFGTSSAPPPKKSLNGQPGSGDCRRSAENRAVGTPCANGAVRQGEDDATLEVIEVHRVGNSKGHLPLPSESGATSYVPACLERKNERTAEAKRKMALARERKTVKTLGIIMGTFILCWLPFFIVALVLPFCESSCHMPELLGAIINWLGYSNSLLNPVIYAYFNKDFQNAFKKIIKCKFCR

[3] = target: D(1A) dopamine receptor (Mus musculus, UniProt Q61616); assay: Tested against dopamine receptor D1
D(1A) dopamine receptor, sequence (Q61616 whole entry): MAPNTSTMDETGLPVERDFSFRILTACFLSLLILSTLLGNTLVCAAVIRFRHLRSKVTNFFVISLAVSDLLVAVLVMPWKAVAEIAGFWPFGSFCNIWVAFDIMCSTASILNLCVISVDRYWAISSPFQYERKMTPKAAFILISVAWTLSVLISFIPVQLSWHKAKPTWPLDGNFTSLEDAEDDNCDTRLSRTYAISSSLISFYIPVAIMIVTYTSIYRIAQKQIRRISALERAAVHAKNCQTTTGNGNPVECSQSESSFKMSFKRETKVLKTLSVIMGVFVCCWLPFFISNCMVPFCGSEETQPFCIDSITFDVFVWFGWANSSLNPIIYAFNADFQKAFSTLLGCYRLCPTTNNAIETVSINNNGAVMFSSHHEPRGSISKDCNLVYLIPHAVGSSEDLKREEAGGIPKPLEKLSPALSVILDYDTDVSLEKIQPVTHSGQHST

[4] = target: D(2) dopamine receptor (Homo sapiens, UniProt P14416); assay: Tested against dopamine receptor D2 using cloned human receptor expressed in CHO cells radiolabeled with [125I]iodosulpiride; format: cell-based
D(2) dopamine receptor, sequence (P14416 whole entry): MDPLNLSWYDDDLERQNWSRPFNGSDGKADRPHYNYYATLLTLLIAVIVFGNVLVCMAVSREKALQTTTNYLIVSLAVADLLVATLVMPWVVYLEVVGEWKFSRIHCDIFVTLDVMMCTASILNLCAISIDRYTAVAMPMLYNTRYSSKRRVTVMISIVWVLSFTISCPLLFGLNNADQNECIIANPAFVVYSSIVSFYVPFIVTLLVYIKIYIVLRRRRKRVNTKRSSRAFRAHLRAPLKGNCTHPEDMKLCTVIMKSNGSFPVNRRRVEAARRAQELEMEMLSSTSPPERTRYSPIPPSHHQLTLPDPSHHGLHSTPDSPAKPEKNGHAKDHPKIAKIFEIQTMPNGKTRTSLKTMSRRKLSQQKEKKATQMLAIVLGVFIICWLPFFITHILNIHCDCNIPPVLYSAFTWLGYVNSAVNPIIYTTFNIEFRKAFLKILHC
Procedure, shortened: (§1)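 Competition binding on cloned human D2 or D3 receptors expressed in CHO cells, radiolabelled with [¹²⁵I]iodosulpride.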

[5] = target: Serotonin 3 (5-HT3) receptor; assay: Tested against 5-hydroxytryptamine 3 receptor in experiment 2; format: protein-complex assay
[6] = target: 5-hydroxytryptamine receptor 1D (Homo sapiens, UniProt P28221); assay: Tested against 5-hydroxytryptamine 1D receptor
5-hydroxytryptamine receptor 1D, sequence (P28221 whole entry): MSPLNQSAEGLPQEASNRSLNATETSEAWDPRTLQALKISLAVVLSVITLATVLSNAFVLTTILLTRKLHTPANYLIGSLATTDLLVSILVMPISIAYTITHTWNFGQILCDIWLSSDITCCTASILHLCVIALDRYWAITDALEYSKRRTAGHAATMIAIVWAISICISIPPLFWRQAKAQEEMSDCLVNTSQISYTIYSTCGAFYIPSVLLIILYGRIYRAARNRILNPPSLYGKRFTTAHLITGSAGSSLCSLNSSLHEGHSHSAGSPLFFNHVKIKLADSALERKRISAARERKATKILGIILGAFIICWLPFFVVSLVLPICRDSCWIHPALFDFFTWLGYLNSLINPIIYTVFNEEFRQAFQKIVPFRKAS

[7] = target: T2, 5-hydroxytryptamine receptor 2C (Homo sapiens, UniProt P28335); assay: Tested agains t5-hydroxytryptamine 2C receptor in experiment 1
T2 sequence (P28335 whole entry): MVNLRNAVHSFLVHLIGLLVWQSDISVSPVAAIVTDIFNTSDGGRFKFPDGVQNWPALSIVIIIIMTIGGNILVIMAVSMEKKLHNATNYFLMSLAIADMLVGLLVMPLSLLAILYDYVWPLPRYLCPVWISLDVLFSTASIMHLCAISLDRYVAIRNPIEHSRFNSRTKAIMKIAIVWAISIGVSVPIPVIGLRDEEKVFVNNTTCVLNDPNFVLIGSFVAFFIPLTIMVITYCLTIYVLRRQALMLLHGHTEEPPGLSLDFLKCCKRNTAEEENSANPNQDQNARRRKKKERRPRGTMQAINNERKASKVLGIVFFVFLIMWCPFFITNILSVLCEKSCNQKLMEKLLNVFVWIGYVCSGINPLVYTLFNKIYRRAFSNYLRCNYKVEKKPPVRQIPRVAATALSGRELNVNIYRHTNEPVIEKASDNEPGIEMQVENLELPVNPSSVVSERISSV

[8] = target: D(3) dopamine receptor (Homo sapiens, UniProt P35462); assay: Tested against dopamine receptor D3 using cloned human receptor expressed in CHO cells radiolabeled with [125I]iodosulpiride; format: cell-based; procedure, shortened: as §1
D(3) dopamine receptor, sequence (P35462 whole entry): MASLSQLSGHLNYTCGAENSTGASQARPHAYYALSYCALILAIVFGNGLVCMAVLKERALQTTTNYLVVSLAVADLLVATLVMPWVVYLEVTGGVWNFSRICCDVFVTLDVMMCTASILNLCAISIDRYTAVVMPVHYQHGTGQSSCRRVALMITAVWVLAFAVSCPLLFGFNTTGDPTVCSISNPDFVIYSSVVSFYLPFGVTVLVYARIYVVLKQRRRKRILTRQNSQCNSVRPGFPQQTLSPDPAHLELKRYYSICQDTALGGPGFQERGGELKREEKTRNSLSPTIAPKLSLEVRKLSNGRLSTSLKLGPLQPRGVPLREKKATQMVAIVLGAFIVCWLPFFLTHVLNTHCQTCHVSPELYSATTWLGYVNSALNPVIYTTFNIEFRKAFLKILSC

[9] = Acid dissociation constant was determined; format: ADME
[10] = target: Beta-2 adrenergic receptor (Homo sapiens, UniProt P07550); assay: Tested against Beta-2 adrenergic receptor
Beta-2 adrenergic receptor, sequence (P07550 whole entry): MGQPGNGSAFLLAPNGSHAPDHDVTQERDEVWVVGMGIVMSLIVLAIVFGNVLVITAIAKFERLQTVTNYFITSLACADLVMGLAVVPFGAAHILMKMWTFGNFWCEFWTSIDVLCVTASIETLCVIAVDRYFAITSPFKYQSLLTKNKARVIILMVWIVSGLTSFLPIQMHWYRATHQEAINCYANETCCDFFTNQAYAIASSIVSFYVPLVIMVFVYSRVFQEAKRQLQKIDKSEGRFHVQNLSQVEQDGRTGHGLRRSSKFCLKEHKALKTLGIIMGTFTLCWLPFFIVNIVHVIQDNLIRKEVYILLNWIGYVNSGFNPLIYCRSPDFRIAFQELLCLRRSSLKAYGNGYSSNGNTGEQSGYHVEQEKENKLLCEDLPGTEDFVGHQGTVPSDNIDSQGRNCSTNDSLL

[11] = target: 5-hydroxytryptamine receptor 1E (Homo sapiens, UniProt P28566); assay: Tested for binding affinity towards cloned human 5-hydroxytryptamine 1E receptor using [3H]5-HT as radioligand
5-hydroxytryptamine receptor 1E, sequence (P28566 whole entry): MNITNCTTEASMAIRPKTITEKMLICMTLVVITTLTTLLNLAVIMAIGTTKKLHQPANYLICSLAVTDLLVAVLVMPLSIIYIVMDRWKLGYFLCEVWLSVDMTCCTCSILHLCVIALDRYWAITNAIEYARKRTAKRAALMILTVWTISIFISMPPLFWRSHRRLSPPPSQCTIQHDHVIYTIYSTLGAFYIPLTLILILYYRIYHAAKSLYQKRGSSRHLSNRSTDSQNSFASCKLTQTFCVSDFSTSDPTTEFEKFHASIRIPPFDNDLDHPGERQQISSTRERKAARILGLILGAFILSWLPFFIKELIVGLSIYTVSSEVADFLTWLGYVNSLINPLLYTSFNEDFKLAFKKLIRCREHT
Procedure, shortened: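 Radioligand binding on the cloned human 5-HT1E receptor, labelled with [³H]-5-HT.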

[12] = target: Beta-1 adrenergic receptor (Homo sapiens, UniProt P08588); assay: Tested against Beta-1 adrenergic receptor
Beta-1 adrenergic receptor, sequence (P08588 whole entry): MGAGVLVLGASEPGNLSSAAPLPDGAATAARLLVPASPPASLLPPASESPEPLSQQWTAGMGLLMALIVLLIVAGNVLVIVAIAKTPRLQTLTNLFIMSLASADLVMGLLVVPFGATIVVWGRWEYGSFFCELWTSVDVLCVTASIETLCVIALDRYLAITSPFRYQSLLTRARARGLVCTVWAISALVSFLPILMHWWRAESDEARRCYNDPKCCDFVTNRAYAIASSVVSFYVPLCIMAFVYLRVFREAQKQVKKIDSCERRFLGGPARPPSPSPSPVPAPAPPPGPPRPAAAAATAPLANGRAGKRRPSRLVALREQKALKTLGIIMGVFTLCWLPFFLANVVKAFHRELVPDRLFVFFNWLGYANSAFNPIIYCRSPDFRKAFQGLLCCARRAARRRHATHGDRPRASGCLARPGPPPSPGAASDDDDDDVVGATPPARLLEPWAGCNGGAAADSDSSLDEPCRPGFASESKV

[13] = target: T3, Alpha-1D adrenergic receptor (Rattus norvegicus, UniProt P23944); assay: Tested against adrenergic alpha-1 receptor radiolabeled with [3H]7-methoxyprazosin
T3 sequence (P23944 whole entry): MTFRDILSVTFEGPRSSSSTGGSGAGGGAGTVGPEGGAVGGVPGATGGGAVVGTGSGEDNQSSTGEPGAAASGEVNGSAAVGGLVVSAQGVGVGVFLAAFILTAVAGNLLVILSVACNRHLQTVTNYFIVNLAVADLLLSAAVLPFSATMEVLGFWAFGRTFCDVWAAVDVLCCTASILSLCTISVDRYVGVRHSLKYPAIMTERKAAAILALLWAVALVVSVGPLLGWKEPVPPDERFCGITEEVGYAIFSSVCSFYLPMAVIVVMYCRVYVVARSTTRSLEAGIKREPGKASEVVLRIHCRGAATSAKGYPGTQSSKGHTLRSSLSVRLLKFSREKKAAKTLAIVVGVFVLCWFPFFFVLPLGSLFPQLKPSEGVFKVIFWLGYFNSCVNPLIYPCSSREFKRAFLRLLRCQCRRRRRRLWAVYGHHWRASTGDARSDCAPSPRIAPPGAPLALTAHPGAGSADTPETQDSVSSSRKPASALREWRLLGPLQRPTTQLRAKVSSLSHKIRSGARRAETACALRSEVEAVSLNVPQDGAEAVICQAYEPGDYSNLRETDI
Procedure, shortened: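 α1-Adrenoceptor binding, radiolabelled with [³H]-7-methoxyprazosin.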

[14] = Partition coefficient (logP); format: physicochemical; conditions: octanol/water
[15] = Concentration-dependent rightward shift of the 5-HT curve yielding an apparent pA2; format: ADME
[16] = target: T2, 5-hydroxytryptamine receptor 2C; assay: Tested against 5-hydroxytryptamine 2C receptor in experiment 2
[17] = target: T4, Alpha-2A adrenergic receptor (Homo sapiens, UniProt P08913); assay: Tested against adrenergic alpha-2 receptor
T4 sequence (P08913 whole entry): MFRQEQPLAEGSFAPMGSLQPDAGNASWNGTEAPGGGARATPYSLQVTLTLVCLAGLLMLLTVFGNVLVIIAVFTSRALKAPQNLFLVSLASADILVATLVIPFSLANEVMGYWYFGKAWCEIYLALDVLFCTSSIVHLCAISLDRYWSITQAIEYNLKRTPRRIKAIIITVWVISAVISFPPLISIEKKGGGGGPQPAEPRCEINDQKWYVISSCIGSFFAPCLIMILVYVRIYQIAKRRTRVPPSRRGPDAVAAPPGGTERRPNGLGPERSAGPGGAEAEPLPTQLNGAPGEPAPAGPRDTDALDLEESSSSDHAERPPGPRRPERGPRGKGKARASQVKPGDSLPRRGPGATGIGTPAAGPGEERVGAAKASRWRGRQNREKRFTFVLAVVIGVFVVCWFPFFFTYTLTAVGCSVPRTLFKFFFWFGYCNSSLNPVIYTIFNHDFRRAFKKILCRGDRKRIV

[18] = target: 5-hydroxytryptamine receptor 2A (Homo sapiens, UniProt P28223); assay: Tested against 5-hydroxytryptamine 2A receptor
5-hydroxytryptamine receptor 2A, sequence (P28223 whole entry): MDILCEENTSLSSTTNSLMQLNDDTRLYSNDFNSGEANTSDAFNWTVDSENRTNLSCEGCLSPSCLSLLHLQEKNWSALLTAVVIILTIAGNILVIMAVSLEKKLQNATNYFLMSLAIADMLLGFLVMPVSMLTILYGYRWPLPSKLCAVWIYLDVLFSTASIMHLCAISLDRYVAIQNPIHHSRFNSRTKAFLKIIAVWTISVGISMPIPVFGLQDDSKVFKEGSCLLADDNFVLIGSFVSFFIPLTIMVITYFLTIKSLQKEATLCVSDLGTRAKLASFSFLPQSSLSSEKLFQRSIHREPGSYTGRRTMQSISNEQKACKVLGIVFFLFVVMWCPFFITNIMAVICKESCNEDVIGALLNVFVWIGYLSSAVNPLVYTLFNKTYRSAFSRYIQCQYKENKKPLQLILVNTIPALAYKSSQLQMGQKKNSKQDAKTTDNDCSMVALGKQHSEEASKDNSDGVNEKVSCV

[19] = target: Serotonin 3 (5-HT3) receptor; assay: Tested against 5-hydroxytryptamine 3 receptor in experiment 1; format: protein-complex assay

Structure (SMILES): CN1[C@@H]2CC[C@H]1C[C@@H](OC(=O)c1c[nH]c3ccccc13)C2 [TROPISETRON]
IC50 [1]: 3160 nM

Structure (SMILES): CCCCN1CCC(COC(=O)c2cccc3c2OCCCO3)CC1
IC50 [1]: 50.1 nM

Structure (SMILES): CCCCN1CCC(COC(=O)c2cccc3c2OCCO3)CC1
IC50 [1]: 6.31 nM

Structure (SMILES): CCCCN1CCC(COC(=O)c2cccc3c2OCO3)CC1
IC50 [1]: 63.1 nM

Structure (SMILES): CCN(CC)CCOC(=O)c1cc(Cl)c(N)cc1OC
IC50 [1]: 251 nM

Further compounds by falling IC50 [1], results first:

IC50 [1]: 10 nM
Structure (SMILES): CCCCN1CCC(CNC(=O)c2cc(Cl)c(N)cc2OC)CC1

IC50 [1]: 1 nM
Structure (SMILES): CCCCN1CCC(COC(=O)c2cc(Cl)c(N)cc2OC)CC1

Ki [2]: > 1000 nM
Ki [3]: > 1000 nM
IC50 [1]: 0.1 nM
Ki [4]: > 10000 nM
Log Ki [5]: -6.7
Ki [6]: > 10000 nM
Ki [7]: 126 nM
Ki [8]: > 1000 nM
pKa [9]: 10.4
Ki [10]: > 1000 nM
Ki [11]: > 10000 nM
Ki [12]: > 1000 nM
Ki [13]: > 1000 nM
logP [14]: 4.86
Ki [16]: 79.4 nM
Ki [17]: > 1000 nM
Ki [18]: > 1000 nM
Log Ki [19]: -6.6
Structure (SMILES): CCCCN1CCC(COC(=O)c2cc(Cl)c(N)c3c2OCCO3)CC1
pA2 [15]: 10.8
